ChEMBL document CHEMBL1949525, “Boranophosphate isoster controls P2Y-receptor subtype selectivity and metabolic stability of dinucleoside polyphosphate analogues” (J Med Chem, 2012)
The source made the active and inactive calls. The rule behind the calls is not given here.

Tests used:
[1] = Stability of the compound assessed as human e-NPP1-mediated hydrolysis at pH 8.5 after 20 mins by HPLC analysis; assay type: ADME; conditions: buffer, pH 8.5, 20 min; for Drug degradation: 20 min
Method in brief: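 Human NPP1 preparation preincubated 3 min at 37 °C in 1 mM CaCl2, 200 mM NaCl, 10 mM KCl, 100 mM Tris, pH 8.5. Started with 0.2 mM dinucleotide solution (added volume) and stopped after 20 min in ice-cold perchloric acid. Neutralised with KOH, then NMP formation followed by HPLC. Percent substrate hydrolysed is the mean of two experiments run in triplicate.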

P2Y purinoceptor 1 = P2Y purinoceptor 1 (Meleagris gallopavo, UniProt P49652); assay: Agonist activity at turkey P2Y purinoceptor 1 expressed in human 1321N1 cells assessed as increase in intracellular calcium concentration by spectrofluorimetry; assay type: functional, cell-based
P2Y purinoceptor 2 [2] = biological target: T1, P2Y purinoceptor 2 (Homo sapiens, UniProt P41231); assay: Agonist activity at human P2Y purinoceptor 2 expressed in human 1321N1 cells assessed as increase in intracellular calcium concentration by spectrofluorimetry; assay type: functional, cell-based
P2Y purinoceptor 2 [3] = biological target: T1, P2Y purinoceptor 2; assay: Antagonist activity at human P2Y purinoceptor 2 expressed in human 1321N1 cells assessed as inhibition of UTP-induced increase in intracellular calcium concentration by spectrofluorimetry; assay type: functional, cell-based
Method in brief: (§1)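 Fura-2-loaded 1321N1 transfectants (turkey P2Y1, human P2Y2/P2Y4, rat P2Y6) in Hepes-buffered saline, pH 7.4, at 37 °C. Analogues were tested against equimolar reference agonist: 2-MeS-ADP for P2Y1, UTP for P2Y2/4, UDP for P2Y6. Blockade of the [Ca2+]i rise was followed by dual-excitation spectrofluorometry.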

[4] = biological target: P2Y purinoceptor 1 (Meleagris gallopavo) (UniProt P49652); assay: Antagonist activity at turkey P2Y purinoceptor 1 expressed in human 1321N1 cells assessed as inhibition of 2-Sme-ADP-induced increase in intracellular calcium concentration by spectrofluorimetry; assay type: functional, cell-based; method in brief: as §1
P2Y purinoceptor 4 [5] = biological target: T2, P2Y purinoceptor 4 (Homo sapiens, UniProt P51582); assay: Antagonist activity at human P2Y purinoceptor 4 expressed in human 1321N1 cells assessed as inhibition of UTP-induced increase in intracellular calcium concentration by spectrofluorimetry; assay type: functional, cell-based; method in brief: as §1
[6] = biological target: P2Y purinoceptor 6 (Rattus norvegicus) (UniProt Q63371); assay: Antagonist activity at rat P2Y purinoceptor 6 expressed in human 1321N1 cells assessed as inhibition of UDP-induced increase in intracellular calcium concentration by spectrofluorimetry; assay type: functional, cell-based; method in brief: as §1
P2Y purinoceptor 6 = P2Y purinoceptor 6 (Rattus norvegicus, UniProt Q63371); assay: Agonist activity at rat P2Y purinoceptor 6 expressed in human 1321N1 cells assessed as increase in intracellular calcium concentration by spectrofluorimetry; assay type: functional, cell-based
Method in brief: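 1321N1 astrocytoma cells lacking endogenous P2Y receptors, stably transfected with turkey P2Y1, human P2Y2, human P2Y4 or rat P2Y6, grown in DMEM with 5% FBS, penicillin/streptomycin and 500 µg/mL G-418. Fura-2-loaded cell suspensions were exposed at 37 °C in 10 mM Hepes-buffered saline, pH 7.4, with 1 mM CaCl2 and 1 mM MgCl2. Peak [Ca2+]i rise by dual-excitation spectrofluorometry across concentrations; EC50 from curve fits; three experiments on separate days per subtype.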

P2Y purinoceptor 4 [7] = biological target: T2, P2Y purinoceptor 4; assay: Agonist activity at human P2Y purinoceptor 4 expressed in human 1321N1 cells assessed as increase in intracellular calcium concentration by spectrofluorimetry; assay type: functional, cell-based
Method in brief: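 1321N1 astrocytoma cells (no endogenous P2Y receptors) stably expressing hP2Y4, grown in DMEM with 5% FBS, penicillin/streptomycin and 500 μg/mL G-418. Fura-2-loaded cell suspensions; compounds applied at various concentrations, 37 °C, 10 mM Hepes-buffered saline pH 7.4 with 1 mM CaCl2/MgCl2. Peak [Ca2+]i rise by dual-excitation fluorometry gives EC50; UTP reference agonist; three experiments on separate days.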

Chain of P2Y purinoceptor 1 (Meleagris gallopavo) (P49652 whole entry): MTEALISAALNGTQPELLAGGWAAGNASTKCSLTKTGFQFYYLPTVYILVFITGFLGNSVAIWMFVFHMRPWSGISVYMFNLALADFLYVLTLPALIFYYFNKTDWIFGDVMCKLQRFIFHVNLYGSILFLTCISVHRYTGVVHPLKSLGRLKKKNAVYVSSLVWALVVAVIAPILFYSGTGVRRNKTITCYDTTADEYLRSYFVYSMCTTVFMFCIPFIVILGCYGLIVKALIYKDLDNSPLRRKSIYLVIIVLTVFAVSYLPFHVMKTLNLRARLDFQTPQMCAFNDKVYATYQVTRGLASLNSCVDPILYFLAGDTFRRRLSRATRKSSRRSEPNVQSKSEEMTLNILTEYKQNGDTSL
Chain of P2Y purinoceptor 1 (P49652 whole entry): as above
T2 sequence (P51582 whole entry): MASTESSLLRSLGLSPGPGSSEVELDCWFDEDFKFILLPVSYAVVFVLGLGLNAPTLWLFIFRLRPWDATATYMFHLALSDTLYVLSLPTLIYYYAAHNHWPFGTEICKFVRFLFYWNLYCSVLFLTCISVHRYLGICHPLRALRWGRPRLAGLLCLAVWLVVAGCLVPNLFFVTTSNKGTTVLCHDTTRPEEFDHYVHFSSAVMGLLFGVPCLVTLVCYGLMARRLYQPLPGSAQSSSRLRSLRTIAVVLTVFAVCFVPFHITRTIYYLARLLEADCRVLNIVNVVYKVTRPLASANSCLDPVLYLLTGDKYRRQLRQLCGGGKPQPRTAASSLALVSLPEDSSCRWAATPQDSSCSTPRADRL
Chain of P2Y purinoceptor 6 (Rattus norvegicus) (Q63371 whole entry): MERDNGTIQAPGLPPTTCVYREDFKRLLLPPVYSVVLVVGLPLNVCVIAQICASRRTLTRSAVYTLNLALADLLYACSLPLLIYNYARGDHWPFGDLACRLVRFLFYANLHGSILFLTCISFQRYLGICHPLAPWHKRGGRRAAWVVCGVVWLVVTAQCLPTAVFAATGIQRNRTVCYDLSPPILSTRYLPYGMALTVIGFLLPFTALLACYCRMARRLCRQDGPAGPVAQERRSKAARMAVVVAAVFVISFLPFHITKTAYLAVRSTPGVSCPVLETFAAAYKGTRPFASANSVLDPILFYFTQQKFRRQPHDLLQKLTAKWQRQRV
Chain of P2Y purinoceptor 6 (Q63371 whole entry): as above
T1 sequence (P41231 whole entry): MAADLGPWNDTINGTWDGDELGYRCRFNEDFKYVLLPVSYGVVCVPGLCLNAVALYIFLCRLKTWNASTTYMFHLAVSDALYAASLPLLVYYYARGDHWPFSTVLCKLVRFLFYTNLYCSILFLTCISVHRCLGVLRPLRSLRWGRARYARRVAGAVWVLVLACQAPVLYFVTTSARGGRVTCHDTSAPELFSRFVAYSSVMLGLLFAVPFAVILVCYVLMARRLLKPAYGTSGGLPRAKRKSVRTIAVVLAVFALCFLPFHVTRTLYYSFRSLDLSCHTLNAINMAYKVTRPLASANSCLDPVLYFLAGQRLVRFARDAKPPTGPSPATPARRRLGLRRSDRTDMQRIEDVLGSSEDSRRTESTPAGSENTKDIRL

Structure (SMILES) | Drug degradation [1] [%] | EC50 (P2Y purinoceptor 1; read-out: EC50) [µM] | Activity (P2Y purinoceptor 2 [3]) | Activity [4] | Activity (P2Y purinoceptor 4 [5]) | Activity [6] | EC50 (P2Y purinoceptor 6; read-out: EC50) [µM] | also measured
BP(=O)(OC[C@H]1O[C@@H](n2cnc3c(N)ncnc32)[C@H](O)[C@@H]1O)OP(=O)(O)OP(=O)(O)OP(=O)(O)OC[C@H]1O[C@@H](n2cnc3c(N)ncnc32)[C@H](O)[C@@H]1O.CCCCN(CCCC)CCCC.CCCCN(CCCC)CCCC.CCCCN(CCCC)CCCC.CCCCN(CCCC)CCCC (stereo in doubt; 12B) [listing 1 of 2 here] | 17 | 6.9 |  |  |  |  |  | EC50 (P2Y purinoceptor 2 [2]; read-out: EC50): 64.2 µM
BP(=O)(OC[C@H]1O[C@@H](n2cnc3c(N)ncnc32)[C@H](O)[C@@H]1O)OP(=O)(O)OP(=O)(O)OP(=O)(O)OC[C@H]1O[C@@H](n2cnc3c(N)ncnc32)[C@H](O)[C@@H]1O.CCCCN(CCCC)CCCC.CCCCN(CCCC)CCCC.CCCCN(CCCC)CCCC.CCCCN(CCCC)CCCC (stereo in doubt; 12A) [listing 1 of 2 here] | 2.5 | 1.48 |  |  |  |  |  | EC50 (P2Y purinoceptor 4 [7]; 1321-n1): Not Active; EC50 (P2Y purinoceptor 6; 1321-n1): Not Active; EC50 (P2Y purinoceptor 2 [2]; read-out: EC50): 25.9 µM
BP(=O)(OP(=O)(O)OC[C@H]1O[C@@H](n2cnc3c(N)ncnc32)[C@H](O)[C@@H]1O)OP(=O)(O)OP(=O)(O)OC[C@H]1O[C@@H](n2ccc(=O)[nH]c2=O)[C@H](O)[C@@H]1O.CCCCN(CCCC)CCCC.CCCCN(CCCC)CCCC.CCCCN(CCCC)CCCC.CCCCN(CCCC)CCCC (stereo in doubt; 8B) [listing 1 of 2 here] |  |  | inactive | inactive | inactive | inactive |  | 
BP(=O)(OC[C@H]1O[C@@H](n2cnc3c(N)ncnc32)[C@H](O)[C@@H]1O)OP(=O)(O)OP(=O)(O)OP(=O)(O)OC[C@H]1O[C@@H](n2cnc3c(N)ncnc32)[C@H](O)[C@@H]1O.CCCCN(CCCC)CCCC.CCCCN(CCCC)CCCC.CCCCN(CCCC)CCCC.CCCCN(CCCC)CCCC (stereo in doubt; 12A) [listing 2 of 2 here] |  |  | inactive | inactive | inactive | inactive |  | 
BP(=O)(OC[C@H]1O[C@@H](n2cnc3c(N)ncnc32)[C@H](O)[C@@H]1O)OP(=O)(O)OP(=O)(O)OC[C@H]1O[C@@H](n2cnc3c(N)ncnc32)[C@H](O)[C@@H]1O.CCCCN(CCCC)CCCC.CCCCN(CCCC)CCCC.CCCCN(CCCC)CCCC (stereo in doubt; 10B) [listing 1 of 2 here] |  |  | inactive | inactive | inactive | inactive |  | 
BP(=O)(OC[C@H]1O[C@@H](n2ccc(=O)[nH]c2=O)[C@H](O)[C@@H]1O)OP(=O)(O)OP(=O)(O)OP(=O)(O)OC[C@H]1O[C@@H](n2ccc(=O)[nH]c2=O)[C@H](O)[C@@H]1O.CCCCN(CCCC)CCCC.CCCCN(CCCC)CCCC.CCCCN(CCCC)CCCC.CCCCN(CCCC)CCCC (stereo in doubt; 13B) | 11.3 |  |  |  |  |  | 3.9 | EC50 (P2Y purinoceptor 4 [7]; read-out: EC50): 16.8 µM; EC50 (P2Y purinoceptor 2 [2]; read-out: EC50): 24.6 µM
BP(=O)(OC[C@H]1O[C@@H](n2cnc3c(N)ncnc32)[C@H](O)[C@@H]1O)OP(=O)(O)OP(=O)(O)OC[C@H]1O[C@@H](n2cnc3c(N)ncnc32)[C@H](O)[C@@H]1O.CCCCN(CCCC)CCCC.CCCCN(CCCC)CCCC.CCCCN(CCCC)CCCC (stereo in doubt; 10A) [listing 2 of 2 here] | 0 | 0.76 |  |  |  |  |  | EC50 (P2Y purinoceptor 4 [7]; 1321-n1): Not Active; EC50 (P2Y purinoceptor 6; 1321-n1): Not Active; EC50 (P2Y purinoceptor 2 [2]; 1321-n1): Not Active
BP(=O)(OP(=O)(O)OC[C@H]1O[C@@H](n2ccc(=O)[nH]c2=O)[C@H](O)[C@@H]1O)OP(=O)(O)OP(=O)(O)OC[C@H]1O[C@@H](n2cnc3c(N)ncnc32)[C@H](O)[C@@H]1O.CCCCN(CCCC)CCCC.CCCCN(CCCC)CCCC.CCCCN(CCCC)CCCC.CCCCN(CCCC)CCCC (stereo in doubt; 9B) [listing 2 of 2 here] | 3.3 | 0.81 |  |  |  |  | 11.7 | EC50 (P2Y purinoceptor 2 [2]; 1321-n1): Not Active
Nc1ncnc2c1ncn2[C@@H]1O[C@H](COP(=O)(O)OP(=O)(O)OP(=O)(O)OP(=O)(O)OP(=O)(O)OC[C@H]2O[C@@H](n3cnc4c(N)ncnc43)[C@H](O)[C@@H]2O)[C@@H](O)[C@H]1O |  |  |  |  |  |  |  | Stability [1]: Unstable
BP(=O)(OP(=O)(O)OC[C@H]1O[C@@H](n2cnc3c(N)ncnc32)[C@H](O)[C@@H]1O)OP(=O)(O)OP(=O)(O)OC[C@H]1O[C@@H](n2cnc3c(N)ncnc32)[C@H](O)[C@@H]1O.CCCCN(CCCC)CCCC.CCCCN(CCCC)CCCC.CCCCN(CCCC)CCCC.CCCCN(CCCC)CCCC (stereo in doubt; 6B) | 2.1 | 4.3 |  |  |  |  |  | 
BP(=O)(OC[C@H]1O[C@@H](n2ccc(=O)[nH]c2=O)[C@H](O)[C@@H]1O)OP(=O)(O)OP(=O)(O)OP(=O)(O)OC[C@H]1O[C@@H](n2ccc(=O)[nH]c2=O)[C@H](O)[C@@H]1O.CCCCN(CCCC)CCCC.CCCCN(CCCC)CCCC.CCCCN(CCCC)CCCC.CCCCN(CCCC)CCCC (stereo in doubt; 13A) | 3.5 |  |  |  |  |  | 36.1 | EC50 (P2Y purinoceptor 1; 1321-n1): Not Active; EC50 (P2Y purinoceptor 4 [7]; read-out: EC50): 9.4 µM

Now from value to compound, other results behind:

Drug degradation [1] [%] | EC50 (P2Y purinoceptor 1; read-out: EC50) [µM] | Activity (P2Y purinoceptor 2 [3]) | Activity [4] | Activity (P2Y purinoceptor 4 [5]) | Activity [6] | EC50 (P2Y purinoceptor 6; read-out: EC50) [µM] | Structure (SMILES) | also measured
 |  | inactive | inactive | inactive | inactive |  | BP(=O)(OC[C@H]1O[C@@H](n2cnc3c(N)ncnc32)[C@H](O)[C@@H]1O)OP(=O)(O)OP(=O)(O)OC[C@H]1O[C@@H](n2cnc3c(N)ncnc32)[C@H](O)[C@@H]1O.CCCCN(CCCC)CCCC.CCCCN(CCCC)CCCC.CCCCN(CCCC)CCCC (stereo in doubt; 10A) [listing 1 of 2 here] | 
 |  | inactive | inactive | inactive | inactive |  | BP(=O)(OC[C@H]1O[C@@H](n2cnc3c(N)ncnc32)[C@H](O)[C@@H]1O)OP(=O)(O)OP(=O)(O)OP(=O)(O)OC[C@H]1O[C@@H](n2cnc3c(N)ncnc32)[C@H](O)[C@@H]1O.CCCCN(CCCC)CCCC.CCCCN(CCCC)CCCC.CCCCN(CCCC)CCCC.CCCCN(CCCC)CCCC (stereo in doubt; 12B) [listing 2 of 2 here] | 
6 |  |  |  |  |  | 0.3 | BP(=O)(OC[C@H]1O[C@@H](n2ccc(=O)[nH]c2=O)[C@H](O)[C@@H]1O)OP(=O)(O)OP(=O)(O)OC[C@H]1O[C@@H](n2ccc(=O)[nH]c2=O)[C@H](O)[C@@H]1O.CCCCN(CCCC)CCCC.CCCCN(CCCC)CCCC.CCCCN(CCCC)CCCC (stereo in doubt; 11B) | 
3.5 |  |  |  |  |  | 0.98 | BP(=O)(OP(=O)(O)OC[C@H]1O[C@@H](n2ccc(=O)[nH]c2=O)[C@H](O)[C@@H]1O)OP(=O)(O)OP(=O)(O)OC[C@H]1O[C@@H](n2ccc(=O)[nH]c2=O)[C@H](O)[C@@H]1O.CCCCN(CCCC)CCCC.CCCCN(CCCC)CCCC.CCCCN(CCCC)CCCC.CCCCN(CCCC)CCCC (stereo in doubt; 7B) | EC50 (P2Y purinoceptor 2 [2]; 1321-n1): Not Active
 |  | inactive | inactive | inactive | inactive |  | BP(=O)(OC[C@H]1O[C@@H](n2ccc(=O)[nH]c2=O)[C@H](O)[C@@H]1O)OP(=O)(O)OP(=O)(O)OC[C@H]1O[C@@H](n2ccc(=O)[nH]c2=O)[C@H](O)[C@@H]1O.CCCCN(CCCC)CCCC.CCCCN(CCCC)CCCC.CCCCN(CCCC)CCCC (stereo in doubt; 11A) | 
 |  | inactive | inactive | inactive | inactive |  | BP(=O)(OP(=O)(O)OC[C@H]1O[C@@H](n2ccc(=O)[nH]c2=O)[C@H](O)[C@@H]1O)OP(=O)(O)OP(=O)(O)OC[C@H]1O[C@@H](n2cnc3c(N)ncnc32)[C@H](O)[C@@H]1O.CCCCN(CCCC)CCCC.CCCCN(CCCC)CCCC.CCCCN(CCCC)CCCC.CCCCN(CCCC)CCCC (stereo in doubt; 9B) [listing 1 of 2 here] | 
4.4 | 0.8 |  |  |  |  |  | BP(=O)(OC[C@H]1O[C@@H](n2cnc3c(N)ncnc32)[C@H](O)[C@@H]1O)OP(=O)(O)OP(=O)(O)OC[C@H]1O[C@@H](n2cnc3c(N)ncnc32)[C@H](O)[C@@H]1O.CCCCN(CCCC)CCCC.CCCCN(CCCC)CCCC.CCCCN(CCCC)CCCC (stereo in doubt; 10B) [listing 2 of 2 here] | 
2.1 | 6.9 |  |  |  |  | 1.92 | BP(=O)(OP(=O)(O)OC[C@H]1O[C@@H](n2cnc3c(N)ncnc32)[C@H](O)[C@@H]1O)OP(=O)(O)OP(=O)(O)OC[C@H]1O[C@@H](n2ccc(=O)[nH]c2=O)[C@H](O)[C@@H]1O.CCCCN(CCCC)CCCC.CCCCN(CCCC)CCCC.CCCCN(CCCC)CCCC.CCCCN(CCCC)CCCC (stereo in doubt; 8B) [listing 2 of 2 here] | EC50 (P2Y purinoceptor 2 [2]; read-out: EC50): 64.2 µM
